Screens (PubChem BioAssay)
G6PDH counter = counter-screen for G6PDH assay hits: L. mesenteroides G6PDH inhibition. Purified L. mesenteroides G6PDH, diaphorase/resazurin coupled fluorescence, 45 min. inhibition, % at 5 µM. 0.12% of 200,000 active. AID 1020
Redox H2O2 prof = compounds producing H2O2 with reducing agent – biochemical, NIH compound library profiling, artefact control for MLSCN library redox annotation, primary screen; DTT-dependent redox cycling H2O2, phenol red/HRP absorbance; 100% = 100 µM peroxide control, 0% = buffer; activation, % at 10 µM; 0.03% of 200,000 active;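 active means activation of at least 50% relative to the plate's high and low controls in the primary single-dose screen; inactive means activation below 50%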;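 further: compound incubated with DTT at 0.8 mM final as the reducing agent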
Diaphorase inh = inhibits diaphorase or chemically oxidizes, flagging diaphorase assay artifacts | diaphorase resazurin-to-resorufin fluorescence, NADH, 16 min; bacterial (C. kluyveri) enzyme, not human | inhibition, % at 20 µM | 0.69% of 190,000 active | AID 1217;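 active means primary screen inhibition at 20 µM above a set limit, cut at about 50% in these data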;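 further: plate controls were DMSO with full reaction for no effect and wells lacking NADH for full effect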
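Test system: diaphorase enzyme from Clostridium kluyveri; amount: diaphorase at 0.14 U/mL in enzyme working solution; detection: fluorescence of resorufin formed from resazurin, Ex 544/Em 590 nm; times: reaction incubation of 16 min at room temperature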
Diaphorase act = diaphorase activation or chemical reduction counter-screen; Diaphorase/resazurin coupled assay, resorufin fluorescence, 16 min; active compounds read high; 1 = vehicle wells, 0 = NADH-free wells; activation factor at 20 µM; 0.005% of 190,000 active;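 active means diaphorase activity raised at least twofold by the compound at 20 µM; inactive means activation factor below 2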
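Assay system: Purified diaphorase enzyme from Clostridium kluyveri | Amount: Enzyme 0.07 U/mL final | Dosing: Compound 20 µM once, DMSO 1% | Timing: 16 min reaction at room temperature | Detection: Fluorescence, excitation 544 nm and emission 590 nm | Evaluation: Higher resorufin formation from activation or reduction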
PfGluPho inh = PfG6PD (Plasmodium falciparum) enzyme inhibition; PfGluPho enzyme, NADPH resazurin-diaphorase fluorescence; inhibition, % at 20 µM; 0.78% of 350,000 active; AID 504690;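 active means inhibition reaching at least a set limit at 20 µM in the primary screen, cut at about 59% in these data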;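 further: 0% = DMSO wells with substrate and 100% = DMSO wells lacking glucose-6-phosphate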
L major viab = inhibitors of Leishmania major promastigote growth; inhibition, % at 10 µM; AID 1063; Leishmania major promastigotes, resazurin fluorescence viability; 9% of 200,000 active;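 further: promastigotes grown with compound for 44 hours at 28 °C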
PfG6PD confirm = confirmation of Plasmodium falciparum G6PD inhibitors; inhibition, % at 20 µM; recombinant PfGluPho, NADPH-diaphorase-resazurin fluorescence; shares compounds with PfGluPho inh; 34% of 2,400 active;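 active means inhibition of at least 50% at 20 µM in any single replicate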;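 further: 0% = DMSO with substrate and 100% = DMSO lacking glucose-6-phosphate substrate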
Diaphorase 10uM = inhibits diaphorase or oxidizes, flagging false PfG6PD hits; diaphorase-coupled resazurin reduction, fluorescence, NADPH 10 uM; shares compounds with PfGluPho inh; inhibition, % at 20 µM; 39% of 820 active;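 active means average inhibition reaching 50% or more with the compound at 20 µM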;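 further: resorufin red fluorescence formed as diaphorase reduces resazurin using NADPH; 0% = DMSO with enzyme and 100% = DMSO without enzyme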
Diaphorase 30uM = counter-screen for P. falciparum G6PD inhibitors: diaphorase inhibitors, oxidizers. 29% of 820 active. AID 504863. inhibition, % at 20 µM. shares compounds with PfGluPho inh. Diaphorase/resazurin coupled assay, resorufin fluorescence, 30 uM NADPH;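 active means inhibition averaging 50% or more, tested at 20 µM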;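 further: 0% = DMSO with enzyme and 100% = DMSO wells lacking diaphorase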
Numbers without * were called inactive; ! = a repeat was not active. The full list was thinned out, with hits kept by preference. Unless noted, no stated cut-off is given here; in the data, active means inhibition above about 50%; inactive means the rest.

CC(C)CN1C=C2C(=O)C(C)(OC(=O)CCc3ccccc3)C(=O)C=C2C=C1c1ccc(C#N)cc1 (stereo not given) was read as PfGluPho inh 58.
Screening COn1c(-c2ccc(Cl)cc2)nc2ccc(Cl)cc21 returned G6PDH counter -1, Redox H2O2 prof 4, Diaphorase inh 10, Diaphorase act 0.9, PfGluPho inh 66*, L major viab 2 and PfG6PD confirm 8.
For Nc1nc2ccc(S(=O)(=O)N3CCCCC3)cc2s1 the results were G6PDH counter -2, Redox H2O2 prof 0, Diaphorase inh -4, Diaphorase act 1, PfGluPho inh 65*, L major viab 14 and PfG6PD confirm 40.
Screening O=C(CC(=O)N/N=C/c1ccccc1)NCc1ccccc1 returned G6PDH counter 4, Redox H2O2 prof 0, Diaphorase inh 9, Diaphorase act 0.9, PfGluPho inh 107*, L major viab 3, PfG6PD confirm 72*, Diaphorase 10uM 67* and Diaphorase 30uM 67*.
Cc1cc(=O)oc2cc(OCC(=O)N3CCOCC3)ccc12 was read as G6PDH counter 1, Redox H2O2 prof 1, Diaphorase inh 8, Diaphorase act 0.9, PfGluPho inh 68*, L major viab -3 and PfG6PD confirm 28.
Screening COc1cnn(-c2ccc(C)cc2)c(=O)c1SCc1ccccc1 returned G6PDH counter 0, Redox H2O2 prof -4, Diaphorase inh 22, Diaphorase act 0.8, PfGluPho inh 66*, L major viab 3 and PfG6PD confirm 3.
Screening O=[N+]([O-])c1cc2no[n+]([O-])c2cc1N1CCCCC1 returned PfGluPho inh 129*, PfG6PD confirm 111*, Diaphorase 10uM 80* and Diaphorase 30uM 58*.
O=S(=O)(c1ccccc1)N1CCN=C1SCc1ccccc1 was read as G6PDH counter 4, Redox H2O2 prof 0, Diaphorase inh 10, Diaphorase act 0.9, PfGluPho inh 79*, L major viab 35 and PfG6PD confirm 36.
For COc1cccc(/C=N/NC(=O)CCC(=O)Nc2ccc(Br)cc2)c1 the results were PfGluPho inh -1.
Screening COc1ccc(NC(=S)/N=C(\N)Nc2nc(C)c3ccc(C)cc3n2)cc1 returned G6PDH counter 12, Redox H2O2 prof -1, Diaphorase inh -13, Diaphorase act 1.1, PfGluPho inh 5 and L major viab 38.
`CC(=O)Nc1ccccc1OC(C)C(=O)NC(C)c1ccc(F)cc1` (stereo not given) gave G6PDH counter 12, Redox H2O2 prof 0, Diaphorase inh 13, Diaphorase act 0.9, PfGluPho inh -5 and L major viab -2.
O=C(O)c1cnc2[nH]c3ccccc3n2c1=O was read as PfGluPho inh 7.
`O=c1[nH]c2cc3c(cc2cc1C(c1nnnn1C1CCCC1)N1CCCc2ccccc21)OCCO3` (stereo not given) gave G6PDH counter 10, Diaphorase inh 21, Diaphorase act 0.8 and PfGluPho inh 51.
For COC(=O)C[C@@H]1C[C@@H]2c3cc(NS(=O)(=O)c4ccc(F)cc4)ccc3O[C@@H]2[C@H](CO)O1 the results were PfGluPho inh 14.
`C/C=C(\C)C(=O)OC1CC(C)(C)C[C@H]2C3=CC[C@@H]4[C@@]5(C)CCC(O[C@@H]6O[C@@H](C(=O)O)[C@@H](O)C(O[C@@H]7OC[C@H](O)[C@@H](O)[C@@H]7O[C@@H]7OC(CO)C(O)[C@@H](O)[C@@H]7O)C6O[C@@H]6OC(CO)C(O)C(O)C6O)[C@@](C)(CO)[C@@H]5CC[C@]4(C)[C@]3(C)CC(O)[C@@]12CO` (stereo not given in full) gave PfGluPho inh 7.
Cc1ccc(O)c(N=Cc2cccs2)c1 was read as G6PDH counter 36, Redox H2O2 prof 0, Diaphorase inh 30, Diaphorase act 0.7, PfGluPho inh 71*, L major viab 0 and PfG6PD confirm 45.
`Clc1cccc(OCCCn2ccnc2)c1` gave PfGluPho inh 11.
CCOc1cc(/C=N/Nc2nnc(C)n2N)ccc1O was read as PfGluPho inh 59* and PfG6PD confirm 48.
For O=C(NNc1ccc([N+](=O)[O-])cc1)Nc1ccccc1 the results were PfGluPho inh 74* and PfG6PD confirm 0.
Screening Cc1ccc(C(OCC(O)CN2CCCCC2)c2ccccc2)cc1 (stereo not given) returned PfGluPho inh -27.
`Clc1ccc2c(NCc3ccccn3)ccnc2c1` gave PfGluPho inh -6.
For COc1ccc(S(=O)(=O)NCc2ccc(C(=O)N3CCc4ccccc4C3)cc2)cc1 the results were G6PDH counter -14, Redox H2O2 prof 0, Diaphorase inh 19, Diaphorase act 0.8, PfGluPho inh -4 and L major viab 7.
For Nc1nonc1-n1nnc(C(=O)N/N=C/c2cccc(Cl)c2)c1-c1ccc2c(c1)OCO2 the results were PfGluPho inh 119*, PfG6PD confirm 99*, Diaphorase 10uM 87* and Diaphorase 30uM 66*.
Screening COc1ccc(C(=O)Nc2sc3c(c2C(=O)O)CC(C)(C)OC3)cc1 returned G6PDH counter -1, Redox H2O2 prof 0, Diaphorase inh 19, Diaphorase act 0.8, PfGluPho inh 91*, L major viab 0, PfG6PD confirm 48*, Diaphorase 10uM 40 and Diaphorase 30uM 45.
O=C(CCc1c[nH]c2ccccc12)NC(Cc1ccccc1)C(=O)O (stereo not given) was read as PfGluPho inh -21.
CCc1cc(N2CCOCC2)cc2c1[nH]c1ccccc12 was read as G6PDH counter 29, Redox H2O2 prof 2, Diaphorase inh 53*, Diaphorase act 0.5, PfGluPho inh 67*, L major viab 7 and PfG6PD confirm 45.
O=C(Nc1cccc(Cl)c1)Nc1sccc1-c1nc2ccccc2s1 was read as PfGluPho inh 97* and PfG6PD confirm -4.
`CCN1C(=O)[C@H]2[C@@H](c3ccc(C(F)(F)F)cc3)N[C@]3(CCCN(Cc4ccccc4)C3=O)[C@H]2C1=O` gave PfGluPho inh 3.
